7 molecules from ChEMBL document CHEMBL2321808, “Synthesis and preliminary evaluation in tumor bearing mice of new (18)F-labeled arylsulfone matrix metalloproteinase inhibitors as tracers for positron emission tomography” (J Med Chem, 2013) can be followed below.

Activity calls are given as the source filed them. The rule behind the calls is not given here.

For data set [1], the target named is T1, Interstitial collagenase (Homo sapiens, UniProt P03956).
T1 sequence (P03956 whole entry): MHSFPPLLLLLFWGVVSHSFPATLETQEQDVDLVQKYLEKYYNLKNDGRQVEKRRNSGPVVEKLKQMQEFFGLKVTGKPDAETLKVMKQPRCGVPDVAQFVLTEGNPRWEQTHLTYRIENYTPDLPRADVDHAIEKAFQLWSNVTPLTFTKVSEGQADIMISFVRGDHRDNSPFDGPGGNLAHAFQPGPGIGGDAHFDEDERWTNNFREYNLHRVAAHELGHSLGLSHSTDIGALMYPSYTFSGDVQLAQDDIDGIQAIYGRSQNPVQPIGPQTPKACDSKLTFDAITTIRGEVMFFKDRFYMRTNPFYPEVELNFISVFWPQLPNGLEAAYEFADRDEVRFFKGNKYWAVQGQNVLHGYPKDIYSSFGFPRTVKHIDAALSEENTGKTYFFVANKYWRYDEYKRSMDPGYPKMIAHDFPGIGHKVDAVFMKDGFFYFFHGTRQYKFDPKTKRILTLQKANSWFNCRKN
In words: Inhibition of MMP-1 (unknown origin) using Mca-Lys-Pro-Leu-Gly-Leu-Dap(Dnp)-Ala-Arg-NH2 as substrate after 4 hrs by fluorometric assay. The method in brief:
(§1)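 Fluorogenic substrate added at 2 μM final. Fluorescence (ex 325/em 395 nm) read every 15 s for 20 min. Run in triplicate. IC50 from vi/v0 = 1/(1 + [I]/IC50); Ki also derived.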

Data set [2] addresses Matrix metalloproteinase-9 (Homo sapiens, UniProt P14780). In words: Inhibition of MMP-9 (unknown origin) using Mca-Lys-Pro-Leu-Gly-Leu-Dap(Dnp)-Ala-Arg-NH2 as substrate after 4 hrs by fluorometric assay. The gist of the method: as §1
For data set [3], the target named is Stromelysin-1 (Homo sapiens, UniProt P08254). In words: Inhibition of MMP-3 (unknown origin) using Mca-Arg-Pro-Lys-Pro-Val-Glu-Nva-Trp-Arg-Lys-(Dnp)-NH2 as substrate after 4 hrs by fluorometric assay. The gist of the method: as §1
Chain of Stromelysin-1 (P08254 whole entry, the tested form may be a part): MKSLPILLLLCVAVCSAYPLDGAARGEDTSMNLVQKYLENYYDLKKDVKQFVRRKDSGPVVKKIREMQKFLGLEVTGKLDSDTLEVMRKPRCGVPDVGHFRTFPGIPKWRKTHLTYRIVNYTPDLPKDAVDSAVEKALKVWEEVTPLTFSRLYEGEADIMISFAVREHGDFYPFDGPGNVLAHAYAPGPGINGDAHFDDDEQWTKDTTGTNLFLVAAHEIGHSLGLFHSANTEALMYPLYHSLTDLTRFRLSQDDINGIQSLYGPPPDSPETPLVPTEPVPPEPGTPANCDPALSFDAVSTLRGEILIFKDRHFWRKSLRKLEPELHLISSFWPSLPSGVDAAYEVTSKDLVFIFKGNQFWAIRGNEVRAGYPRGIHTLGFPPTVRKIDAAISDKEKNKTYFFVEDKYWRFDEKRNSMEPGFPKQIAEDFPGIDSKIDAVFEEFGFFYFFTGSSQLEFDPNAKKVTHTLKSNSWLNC
Data set [4] addresses Matrix metalloproteinase-14 (Homo sapiens, UniProt P50281). In words: Inhibition of human recombinant MMP-14 catalytic domain using Mca-Lys-Pro-Leu-Gly-Leu-Dap(Dnp)-Ala-Arg-NH2 as substrate after 4 hrs by fluorometric assay. The gist of the method: as §1
The target in data set [5] is Macrophage metalloelastase (Homo sapiens, UniProt P39900). Kind of data set: Inhibition of MMP-12 (unknown origin) using Mca-Lys-Pro-Leu-Gly-Leu-Dap(Dnp)-Ala-Arg-NH2 as substrate after 4 hrs by fluorometric assay. The gist of the method: as §1
Chain of Macrophage metalloelastase (P39900 whole entry): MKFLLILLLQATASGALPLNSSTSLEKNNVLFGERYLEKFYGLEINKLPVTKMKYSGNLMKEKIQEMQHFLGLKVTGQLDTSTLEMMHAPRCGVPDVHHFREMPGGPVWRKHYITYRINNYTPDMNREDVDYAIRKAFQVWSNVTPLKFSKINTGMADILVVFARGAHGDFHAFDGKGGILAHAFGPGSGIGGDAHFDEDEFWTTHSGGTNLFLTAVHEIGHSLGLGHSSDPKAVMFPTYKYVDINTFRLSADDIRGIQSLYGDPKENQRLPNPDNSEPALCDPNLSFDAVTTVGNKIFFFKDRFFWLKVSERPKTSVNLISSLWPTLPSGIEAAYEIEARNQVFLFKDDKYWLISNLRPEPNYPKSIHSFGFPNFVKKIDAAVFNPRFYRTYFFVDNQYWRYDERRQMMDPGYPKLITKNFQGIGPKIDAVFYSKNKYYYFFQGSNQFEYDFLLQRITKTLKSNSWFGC
Data set [6] concerns the target 72 kDa type IV collagenase (Homo sapiens, UniProt P08253). In words: Inhibition of MMP-2 (unknown origin) using Mca-Lys-Pro-Leu-Gly-Leu-Dap(Dnp)-Ala-Arg-NH2 as substrate after 4 hrs by fluorometric assay. The gist of the method:
as §1

For data set [7], the target named is Collagenase 3 (Homo sapiens, UniProt P45452). In words: Inhibition of MMP-13 (unknown origin) using Mca-Lys-Pro-Leu-Gly-Leu-Dap(Dnp)-Ala-Arg-NH2 as substrate after 4 hrs by fluorometric assay. The method in brief: as §1
Data set [8] has as its target Albumin (Homo sapiens, UniProt P02768). In words: Binding affinity to human serum albumin by 19F NMR titration assay. In kind it is ADME. The method in brief: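 19F NMR at 310.0 K; ligand at 1.0 mM final (dissolved in DMSO, brought to volume with PBS pH 7.4 containing 10% D2O), TFA as chemical-shift reference. Fatty-acid-free human serum albumin added stepwise (0.36 mM aliquots in PBS or solid) up to protein:ligand 3:1; scans raised from 64 to 16 384 along the titration.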

Data set [9] concerns Liver. Kind of data set: Biodistribution in CD1 nude mouse liver at 7.4 MBq, iv after 10 mins by PET imaging analysis. The format is ADME, organism-based. As to conditions: in vivo. The method in brief:
(§2)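 Healthy CD1 nude mice, 6–8 weeks old (n = 2–3 per tracer), under isoflurane anesthesia. Tracer given by tail-vein catheter, ~7.4 MBq in 0.15–0.30 mL PBS. Dynamic PET from injection to 2.5 h. Organ ROIs drawn and counts calibrated against an [18F]fluoride phantom. Uptake decay-corrected and expressed as %ID/g.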

Data set [10] relates to Mus musculus. In words: Biodistribution in CD1 nude mouse small intestine at 7.4 MBq, iv after 140 mins by PET imaging analysis. The format is ADME, organism-based. As to conditions: in vivo. The method in brief:
(§3)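 Healthy CD1 nude mice, 6–8 weeks, 2–3 per tracer, anesthetized with isoflurane. Tail-vein injection via catheter in PBS, with residual syringe dose checked. Dynamic PET from injection to 2.5 h, 3D EM reconstruction, no attenuation or scatter correction, phantom-calibrated. Manual ROIs on organs; decay-corrected uptake expressed as % ID/g.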

The subject of data set [11] is Liver. Kind of data set: Biodistribution in CD1 nude mouse liver at 7.4 MBq, iv after 45 mins by PET imaging analysis. As to conditions: in vivo, 0.75 h. The format is ADME, organism-based. The method in brief:
as §3

In data set [12] the test system is Mus musculus. Kind of data set: Biodistribution in CD1 nude mouse small intestine at 7.4 MBq, iv after 10 mins by PET imaging analysis. As to conditions: in vivo. In kind it is ADME, organism-based. The method in brief: as §2
A short description of data set [13]: Drug uptake in tumor in CD1 nude mouse xenografted with human U87MG cells at 7.4 MBq after 100 mins by PET imaging analysis. The format is ADME, Neoplasm, U-87MG ATCC. As to conditions: in vivo.
Data set [14] can be described thus: Drug uptake in large tumor in CD1 nude mouse xenografted with human U87MG cells assessed as accumulation within the rim at 7.4 MBq after 100 mins by PET imaging analysis. The format is ADME, Neoplasm, U-87MG ATCC. To be noted: in vivo.
Data set [15] in a line: Drug uptake in tumor in […] CD1 nude mouse xenografted with human U87MG cells after 10 mins by PET imaging analysis. As to conditions: read-out: Drug uptake. In kind it is ADME, organism-based, Neoplasm, U-87MG ATCC.
Data set [16] can be described thus: Drug uptake in tumor in […] CD1 nude mouse xenografted with human U87MG cells after 100 mins by PET imaging analysis. In kind it is ADME, organism-based, Neoplasm, U-87MG ATCC. To be noted: in vivo.
Data set [17] can be described thus: Drug uptake in small tumor in CD1 nude mouse xenografted with human U87MG cells assessed as uniform distribution at 7.4 MBq after 100 mins by PET imaging analysis. In kind it is ADME, Neoplasm, U-87MG ATCC. To be noted: in vivo.
Data set [18] deals with Mus musculus. In words: In vivo inhibition of MMP in CD1 nude mouse xenografted with human U87MG cells at 7.4 MBq after 100 mins by PET imaging analysis in presence of ilomastat. The format is functional, organism-based. Further details: dose or concentration left out as unconfirmed. To be noted: U-87MG ATCC, tested as the 18F-labelled form. The method in brief:
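U-87 MG xenografted female CD1 nude mice received ilomastat i.p. at 40–160 mg/kg, 30 min before iv tracer (~7.4 MBq). Static 30-min PET acquired 100 min post-injection. %ID/g measured over whole tumor, rim and core.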

In data set [19] the test system is Mus musculus. In words: In vivo binding affinity to MMP-9 in human U87MG tumor xenografted in mouse assessed as MMP-9 level after 12 hrs by PET scanning followed by gelatin zymography. In kind it is functional, organism-based. To be noted: tested as the 18F-labelled form. The gist of the method: (§4)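 Xenograft tumors excised within 12 h after PET, frozen at −80 °C, ground, and lysed in 1% Triton X-100. Supernatant run on 10% SDS-PAGE containing 0.1% gelatin. Gel renatured in 2.5% Triton X-100, then developed 24 h at 37 °C in 50 mM Tris-HCl pH 7.4, 10 mM CaCl2, 0.5 μM ZnCl2, and stained with Coomassie. MMP-2 read at 72 kDa, MMP-9 at 92 kDa.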

Data set [20] deals with Mus musculus. Kind of data set: In vivo binding affinity to MMP-2 in human U87MG tumor xenografted in mouse assessed as MMP-2 level after 12 hrs by PET scanning followed by gelatin zymography. The format is functional, organism-based. To be noted: tested as the 18F-labelled form. The method in brief: as §4
A short description of data set [21]: Drug uptake in large tumor in CD1 nude mouse xenografted with human U87MG cells assessed as accumulation within the rim at 7.4 MBq after 45 mins by PET imaging analysis. The format is ADME, Neoplasm, U-87MG ATCC. To be noted: in vivo, 0.75 h.
Data set [22] is described as follows: Drug uptake in tumor in CD1 nude mouse xenografted with human U87MG cells at 7.4 MBq after 45 mins by PET imaging analysis. The format is ADME, Neoplasm, U-87MG ATCC. As to conditions: in vivo, 0.75 h.
A short description of data set [23]: Drug uptake in small tumor in CD1 nude mouse xenografted with human U87MG cells assessed as uniform distribution at 7.4 MBq after 45 mins by PET imaging analysis. The format is ADME, Neoplasm, U-87MG ATCC. As to conditions: in vivo, 0.75 h.

Chain of Matrix metalloproteinase-9 (P14780 whole entry): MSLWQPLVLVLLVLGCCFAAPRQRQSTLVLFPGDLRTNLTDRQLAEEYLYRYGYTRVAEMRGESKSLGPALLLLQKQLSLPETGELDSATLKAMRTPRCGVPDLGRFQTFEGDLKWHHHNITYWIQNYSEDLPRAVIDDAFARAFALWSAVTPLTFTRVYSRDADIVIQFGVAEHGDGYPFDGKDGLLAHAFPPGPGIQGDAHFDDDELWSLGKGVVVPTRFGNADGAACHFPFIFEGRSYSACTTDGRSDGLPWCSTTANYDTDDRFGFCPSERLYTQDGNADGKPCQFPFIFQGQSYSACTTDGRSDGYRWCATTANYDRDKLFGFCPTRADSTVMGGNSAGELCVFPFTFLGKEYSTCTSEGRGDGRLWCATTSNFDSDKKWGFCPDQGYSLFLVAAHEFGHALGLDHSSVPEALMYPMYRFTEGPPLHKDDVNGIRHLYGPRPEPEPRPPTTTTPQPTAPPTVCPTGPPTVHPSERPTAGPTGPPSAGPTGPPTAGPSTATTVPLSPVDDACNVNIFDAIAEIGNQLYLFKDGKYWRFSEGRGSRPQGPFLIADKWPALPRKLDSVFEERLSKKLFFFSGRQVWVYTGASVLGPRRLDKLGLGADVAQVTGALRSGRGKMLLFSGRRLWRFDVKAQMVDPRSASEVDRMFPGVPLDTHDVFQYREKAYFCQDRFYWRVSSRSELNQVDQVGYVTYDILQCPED
Chain of 72 kDa type IV collagenase (P08253 whole entry): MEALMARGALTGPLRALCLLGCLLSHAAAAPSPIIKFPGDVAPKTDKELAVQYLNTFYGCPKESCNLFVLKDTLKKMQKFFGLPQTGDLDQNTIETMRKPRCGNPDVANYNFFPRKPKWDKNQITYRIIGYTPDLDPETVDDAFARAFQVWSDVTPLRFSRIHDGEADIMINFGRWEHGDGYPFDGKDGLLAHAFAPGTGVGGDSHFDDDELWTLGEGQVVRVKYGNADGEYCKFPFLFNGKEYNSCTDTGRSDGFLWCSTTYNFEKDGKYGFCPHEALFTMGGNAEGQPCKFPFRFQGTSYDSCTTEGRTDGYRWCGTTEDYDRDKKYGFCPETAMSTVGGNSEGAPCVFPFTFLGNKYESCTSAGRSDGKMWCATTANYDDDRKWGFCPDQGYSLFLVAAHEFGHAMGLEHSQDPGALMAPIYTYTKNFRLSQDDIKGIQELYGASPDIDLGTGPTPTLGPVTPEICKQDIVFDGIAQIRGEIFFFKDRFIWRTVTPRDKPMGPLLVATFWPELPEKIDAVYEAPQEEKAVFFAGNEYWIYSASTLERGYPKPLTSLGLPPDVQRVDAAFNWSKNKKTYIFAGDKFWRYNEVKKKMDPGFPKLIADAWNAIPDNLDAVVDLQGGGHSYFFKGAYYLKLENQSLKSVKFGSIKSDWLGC
Chain of Albumin (P02768 whole entry): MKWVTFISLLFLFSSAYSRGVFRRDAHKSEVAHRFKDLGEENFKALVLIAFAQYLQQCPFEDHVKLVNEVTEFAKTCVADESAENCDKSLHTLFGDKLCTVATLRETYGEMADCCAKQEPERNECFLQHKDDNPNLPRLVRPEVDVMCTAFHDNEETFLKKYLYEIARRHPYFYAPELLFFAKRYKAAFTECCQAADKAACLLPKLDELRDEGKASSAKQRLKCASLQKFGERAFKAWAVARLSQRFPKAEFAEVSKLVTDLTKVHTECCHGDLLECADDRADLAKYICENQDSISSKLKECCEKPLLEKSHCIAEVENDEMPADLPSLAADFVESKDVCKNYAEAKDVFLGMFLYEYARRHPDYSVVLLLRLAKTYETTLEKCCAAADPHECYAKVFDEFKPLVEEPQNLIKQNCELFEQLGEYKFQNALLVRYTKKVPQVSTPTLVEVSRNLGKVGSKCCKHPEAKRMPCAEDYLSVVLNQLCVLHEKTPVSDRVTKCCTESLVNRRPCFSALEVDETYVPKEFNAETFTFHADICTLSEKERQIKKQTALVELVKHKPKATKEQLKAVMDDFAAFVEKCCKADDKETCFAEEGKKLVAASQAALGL

`O=C(O)Cc1ccccc1S(=O)(=O)c1ccc(-c2ccc(NC(=O)CF)cc2)cc1`: the IC50 in data set [1] was 6.1 µM; in data set [2], 1.5 µM; in data set [3], 6.8 µM; in [4] it was 4.6 µM; in data set [5], 0.5 µM; in data set [6], 0.061 µM. In data set [7], this molecule came in with an IC50 of 0.22 µM. The molecule also registered a Kd in data set [8] of 10 µM.

With `O=C(O)Cc1ccccc1S(=O)(=O)c1ccc(-c2ccc(NC(=O)C[18F])cc2)cc1`, the Drug uptake in data set [9] worked out at 11%; in data set [10], 12.4 % ID/g; in data set [11], 6.1 % ID/g; in data set [12], 2.4 % ID/g.

In the case of `CC(C)(C)OC(=O)Cc1ccccc1S(=O)(=O)c1ccc(-c2ccc(OCC[18F])cc2)cc1`, the results for the Drug uptake in data set [9] and in data set [12] were 21.6 % ID/g and 4.1 % ID/g, respectively.

With `O=C(O)Cc1ccccc1S(=O)(=O)c1ccc(-c2ccc(OCC[18F])cc2)cc1`, the Drug uptake in [13] is 1.4 % ID/g; in data set [9] it was 11.2 % ID/g; in [14], “Active”; in data set [10], 13.1 % ID/g; in [11], 8.5 % ID/g; in data set [16], 1.7 % ID/g. The results for the Drug uptake entry in data set [17] and in [12] were “Active” and 2.5 % ID/g, respectively. In addition, in data set [15], the tissue uptake at 10 min worked out at 1.1 %ID/g.

For `O=C(O)Cc1ccccc1S(=O)(=O)c1ccc(-c2ccc(OCCF)cc2)cc1`, the inhibition entry in [18] was “Active”. The IC50 came to 18.5 µM in [1]; 0.107 µM in data set [2]; 7.1 µM in [3]; 1.6 µM in data set [4]; 0.044 µM in data set [5]; 0.016 µM in data set [6]. In [7], this molecule returned an IC50 of 0.022 µM. Also, the outcome in data set [19] and in [20] was Active. In data set [8], this molecule registered a Kd of 140 µM.

For `OC[C@H]1OC(O)[C@H]([18F])[C@@H](O)[C@@H]1O` (some centres undefined) [FLUDEOXYGLUCOSE F 18], the Drug uptake result in data set [21] is reported as “Active”; in [22] it was 4.39 % ID/g; in [23] it was “Active”.

For the molecule `O=C(O)Cc1ccccc1S(=O)(=O)c1ccc(-c2ccc(F)cc2)cc1`, the IC50 in data set [1] turned out to be 11.5 µM; in [2], 3.6 µM; in data set [3], 67 µM; in [4], 4.8 µM; in data set [5] it was 0.4 µM; in data set [6], 0.23 µM. Also, inhibition in [7] was half-maximal at 0.386 µM (IC50).
